Laboratory results: PMC5708124 (Nature microbiology, 2017)

Key:
[1] = test system: PfMDR1 mutant lines versus parental ABS parasites (Dd2-B2, FCB); assay: Drug susceptibility profiling of HHQ-resistant lines in ABS parasites; assay type: cell-based, Plasmodium falciparum
[2] = test system: Pf ABS parasites and GAMs; settings: cited from earlier work
[3] = test system: NF54^Pfs16 early-stage GAMs; assay: Luciferase-based early-stage gametocyte inhibition assay; assay type: cell-based, Plasmodium falciparum; settings: in words
Method in brief: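 Gametocytes on day 1 of gametocytogenesis were set at 10% parasitemia and 0.5% Hct. They were kept in medium with 50 mM N-acetyl-D-glucosamine, refreshed daily. Compound was added at 0.4% DMSO final. Controls were DMSO (0% inhibition) and 5 μM puromycin (100% inhibition). After 72 h at 37°C in 5% O₂/5% CO₂/90% N₂, Steadylite was added, followed by 60 min lysis at room temperature and a luminescence read. Potency used serial dilutions up to 40 μM, three per log, on two independent occasions.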

[4] = test system: NF54^Pfs16 late-stage GAMs; assay: Image-based late-stage gametocyte inhibition assay; assay type: cell-based, Plasmodium falciparum; settings: in words
Method in brief: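 Day-8 stage IV gametocytes were MACS-purified and set at 10% parasitemia and 0.1% Hct, with 0.4% DMSO final. They were incubated 72 h at 37°C in 5% O₂/5% CO₂/90% N₂, then stained overnight with MitoTracker Red CM-H₂XRos. Confocal imaging counted viable mature gametocytes per imaged area; 5 μM puromycin was the control. Screening used 2 μM in triplicate. Potency used serial dilutions up to 40 μM, three per log, on two independent occasions.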

[5] = test system: 3D7 (drug-sensitive) ABS parasites; assay: Imaging-based asexual blood stage high-throughput assay; assay type: cell-based, Plasmodium falciparum; settings: read-out: ABS IC50; drug-sensitive 3D7, 72 h
Method in brief: (§1)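 Sorbitol-synchronized parasites were seeded at 2% parasitemia and 0.3% Hct and exposed to test compound for 72 h at 37°C in 5% O₂/5% CO₂/90% N₂. Cells were then permeabilized with 0.01% Triton X-100, 0.001% saponin and 5 mM EDTA, and stained with 0.5 μg/mL DAPI for at least 6 h at room temperature in the dark. Confocal imaging used 405 nm excitation. Parasites were counted from spot size and intensity. Two independent cultures.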

[6] = test system: Dd2 (multidrug-resistant) ABS parasites; assay: Imaging-based asexual blood stage high-throughput assay; assay type: cell-based, Plasmodium falciparum; settings: read-out: ABS IC50; multidrug-resistant Dd2, 72 h
[7] = test system: NITD609-R^Dd2 clone #2 (PfATP4 mutant line); assay: Imaging-based asexual blood stage high-throughput assay; assay type: cell-based, Plasmodium falciparum; settings: read-out: ABS IC50, 72 h
Method in brief: as §1

[8] = test system: HEK293 human embryonic kidney cell line; assay: HEK293 cytotoxicity; assay type: cell-based; settings: at 40 μM, 72 h
Method in brief: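 Cells were grown in DMEM with 10% fetal calf serum and seeded at 2,000 cells/well, then left overnight at 37°C in 5% CO₂ to adhere. Test compound was added as a serial dilution with a maximum of 40 μM, at 0.4% DMSO final, for 72 h. Medium was then replaced with serum-free DMEM containing 44 μM resazurin for 4–6 h. Fluorescence was read at 530/595 nm. Two biological replicates.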

[9] = test system: compound-exposed Pf GAMs in Anopheles stephensi mosquitoes; assay: Membrane-feeding assay with A. stephensi mosquitoes; assay type: in vivo, Plasmodium falciparum; settings: for reduction in oocyst density per infected mosquito midgut: GAMs pre-treated at 3x late-stage IC50; for reduction in infection prevalence (percentage of infected mosquitoes): GAMs pre-treated at 3x late-stage IC50, 3 days, then 4 days without compound
Method in brief: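 Day-12 gametocytes were treated 3 days at 1x or 3x their late-stage IC50, with compound refreshed daily, then held 4 days without compound. Controls were 0.25% DMSO and methylene blue at 3x. Stage V cultures (50% Hct, 0.01–0.16% parasitemia) were membrane-fed for 30 min to A. stephensi, kept at 26°C and 78% RH. Midguts were dissected on day 7–8, stained with mercurochrome and oocysts counted blind. Prevalence is the percentage of mosquitoes with at least one oocyst.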

male GAM exflagellation = assay: Male GAM exflagellation of GAM cultures used for membrane feeding; assay type: cell-based, Plasmodium falciparum; settings: GAM cultures exposed at 3x late-stage IC50
[10] = test system: P. berghei ANKA MRA868 ABS parasites; assay: 4-day Peters test; assay type: in vivo, P. berghei in CD-1 mice; settings: 4 doses, 96 h post infection
Method in brief: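 Female CD-1 mice (5 weeks old, 22–25 g; four per group) were infected intraperitoneally with 1x10⁶ parasites. The test compound was given intraperitoneally at 2, 24, 48 and 72 h after infection, in 20% DMSO in water. Controls were solvent only and DHA at 30 mg/kg. Parasitemia was read by microscopy at 96 h. Groups were randomized and blinded. The 100 mg/kg groups were tested once.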

[11] = test system: P. berghei ANKA MRA868 GAMs, Anopheles stephensi mosquitoes; assay: In vivo transmission-blocking effect; design: species or system P. berghei in CD-1 mice; settings: mice given two doses 12 h apart: 100 mg/kg GNF compounds, 30 mg/kg DHA
Dd2-B2 parasites = assay: Heme fractionation assay; assay type: cell-based, Plasmodium falciparum
[12] = test system: PfMDR1^selY290F parasites; assay: Heme fractionation assay; assay type: cell-based, Plasmodium falciparum; settings: PfMDR1^selY290F
Method in brief: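 Early ring-stage, sorbitol-synchronized parasites were exposed to test compound at 0.1, 0.25, 0.5, 1 and 2x the ABS IC50. Heme species were fractionated and normalized to the number of cells analyzed, counted by flow cytometry of an aliquot. Significance was tested by two-tailed t-tests.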

Dd2-B2 late rings = assay: Hb endocytosis by Western blot; assay type: cell-based, Plasmodium falciparum; settings: 5′ the IC50 for 5 h, normalized to DMSO control
Method in brief: (§2)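 Sorbitol-synchronized parasites were exposed to test compound at 5x IC50 for 5 h, starting at the late ring stage. Lysates were blotted to nitrocellulose and probed overnight at 4°C with rabbit anti-human Hb (1:5,000) and anti-β-actin (1:2,000). Detection was by ECL. Hb band intensities were normalized to β-actin and compared with untreated controls. Repeated on 3–4 independent occasions.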

[13] = test system: PfMDR1^selY290F late rings; assay: Hb endocytosis by Western blot; assay type: cell-based, Plasmodium falciparum; settings: 5′ the IC50 for 5 h
Method in brief: as §2

[14] = test system: cultured P. berghei liver-stage parasites; settings: cited from earlier work
[15] = all exposure levels up to 2′ IC50, 32 h

Row | Structure (SMILES) | early-stage gametocytocidal activity [3] | late-stage gametocytocidal activity [4] | IC50 [5] | IC50 [6] | IC50 [7] | inhibition of HEK293 cells [8] | reduction in oocyst density per infected mosquito midgut [9] | reduction in infection prevalence (percentage of infected mosquitoes) [9] | reduction in male GAM exflagellation rates (male GAM exflagellation) | reduction of parasitemia compared to vehicle-treated mice ([10]; 70 mg/kg intraperitoneal) | reduction of parasitemia compared to vehicle-treated mice ([10]; 100 mg/kg intraperitoneal) | reduction in oocyst burden [11] | reduction in the number of infected mosquitoes [11] | activity against liver-stage parasites [14] | further results
1 | CC(=O)N1CCN(c2ccc(CN(C(=O)/C=C/c3ccc(C(C)(C)C)cc3)[C@@H](Cc3ccccc3)C(=O)N3CCN(Cc4ccc(C#N)cc4)CC3)cc2)CC1 [ACT-451840] |  |  |  |  |  |  |  |  |  |  |  |  |  |  | fold decreased susceptibility versus Dd2-B2 ([1]; PfMDR1^edF1072L): 16 fold; fold decreased susceptibility versus Dd2-B2 ([1]; PfMDR1^edS1075I): 5.5 fold; fold decreased susceptibility versus Dd2-B2 ([1]; PfMDR1^selY290F): 45 fold; activity against Pf ABS parasites and GAMs [2]: low nanomolar
2 | CCOC(=O)C1=C(C)NC2=C(C(=O)CC(c3ccc(OC)c(OC)c3)C2)C1c1ccccc1Cl (centres unmarked) [GNF-Pf-5660] | potent | potent | < 25 nM | < 25 nM | < 25 nM | no inhibition | 95–99% | 97% | 98% | 22% | 65% | 21% | 25% | inactive | fold increase in IC50 compared to parental Dd2-B2 ([1]; GNF-Pf-5660-selected clone 2B6H1, PfMDR1 Y290F (AB 100%)): 248 fold; fold decrease in Hz levels compared with untreated controls (Dd2-B2 parasites; 0.1′ the IC50 value): 1.5 fold; fold reduction in Hz levels (Dd2-B2 parasites; 0.25′ to 2′ IC50): 2.3 fold; Hb concentration per parasite (Dd2-B2 parasites; [15]): unchanged; free heme concentration per parasite (Dd2-B2 parasites; [15]): unchanged; fold higher exposure levels than in Dd2-B2 giving similar profile of reduced Hz and total heme iron [12]: > 160 fold; reduction of Hb levels within parasites (Dd2-B2 late rings): 32%; Hb levels within parasites [13]: unchanged
3 | CCCOC(=O)C1=C(C)NC2=C(C(=O)CC(c3ccc(OC)c(OC)c3)C2)C1c1ccccc1F (centres unmarked) [GNF-Pf-5668] | potent | potent | < 25 nM | < 25 nM | < 25 nM | < 50% | 95–99% | 57% | 70% | 43% | 91% | No effect | No effect | inactive | fold increase in IC50 compared to parental Dd2-B2 ([1]; GNF-Pf-5668-selected clone 3C4D2, PfMDR1 F1072L (AB 67%)): 37 fold
